Experimental data: ChEMBL document CHEMBL1140655, “Design and synthesis of hepatoselective, pyrrole-based HMG-CoA reductase inhibitors” (Bioorg Med Chem Lett, 2007)
The source made the active and inactive calls. No cut-off for these calls is given here.

Tests used:
[1] = biological target: T1, 3-hydroxy-3-methylglutaryl-coenzyme A reductase (Homo sapiens, UniProt P04035); assay: Inhibition of HMG-CoA reductase
T1 sequence (P04035 whole entry): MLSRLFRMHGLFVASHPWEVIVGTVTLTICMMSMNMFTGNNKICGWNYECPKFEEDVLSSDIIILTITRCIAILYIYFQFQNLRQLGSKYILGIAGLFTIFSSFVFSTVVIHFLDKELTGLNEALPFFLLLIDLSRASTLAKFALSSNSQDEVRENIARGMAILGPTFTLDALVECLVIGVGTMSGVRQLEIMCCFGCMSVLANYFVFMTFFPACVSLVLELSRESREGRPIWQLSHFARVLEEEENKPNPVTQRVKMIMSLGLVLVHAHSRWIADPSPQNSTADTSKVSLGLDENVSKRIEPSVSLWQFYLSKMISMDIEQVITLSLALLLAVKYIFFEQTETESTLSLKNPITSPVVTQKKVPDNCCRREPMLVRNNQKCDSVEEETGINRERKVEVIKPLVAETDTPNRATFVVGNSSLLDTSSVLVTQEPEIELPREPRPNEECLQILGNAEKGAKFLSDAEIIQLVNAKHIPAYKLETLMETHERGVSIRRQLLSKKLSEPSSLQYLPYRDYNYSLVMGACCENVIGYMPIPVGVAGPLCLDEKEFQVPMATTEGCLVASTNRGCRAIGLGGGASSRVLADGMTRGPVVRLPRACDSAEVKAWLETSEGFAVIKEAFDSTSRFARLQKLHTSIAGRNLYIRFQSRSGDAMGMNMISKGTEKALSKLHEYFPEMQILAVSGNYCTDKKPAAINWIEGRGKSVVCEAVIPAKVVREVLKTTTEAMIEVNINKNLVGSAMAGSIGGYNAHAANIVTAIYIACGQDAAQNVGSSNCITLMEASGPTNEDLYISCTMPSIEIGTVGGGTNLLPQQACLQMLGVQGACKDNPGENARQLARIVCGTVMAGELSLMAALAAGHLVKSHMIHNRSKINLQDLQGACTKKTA

[2] = Inhibition of cholesterol synthesis in rat myocyte; format: functional, cell-based; details: Ventricular myocyte
[3] = system: Hepatocyte; assay: Inhibition of cholesterol synthesis in rat hepatocyte; format: functional, cell-based
[4] = system: Mus musculus; assay: Inhibition of acute cholesterol synthesis in mouse at 1 mg/kg; format: functional; details: for inhibition in vivo at 1 mg/kg: read-out: Inhibition
[5] = Reduction in LDL cholesterol on cholestyramine-primed hamster serum at 10 mg/kg, po after 7 days; format: functional; parameters: scale not given: the % may be the effect or the level left
Outline: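 Cholestyramine-primed hamsters were dosed orally at 10 mg/kg once daily for 7 days. At the end of treatment, serum LDL-C was measured and percent reduction calculated against an untreated control group.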

[6] = Reduction in LDL cholesterol on cholestyramine-primed orally dosed hamster plasma after 7 days; format: functional; details: Cricetulus griseus, po, 168 h
Outline: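 Cholestyramine-primed hamsters were dosed orally once daily for 7 days at 0.1, 0.5, 1, 5, 10 or 50 mg/kg (separate groups, n = 10 each). Animals were sacrificed 2 h after the final dose and plasma LDL measured. Results are mean ± SEM percent change from control, with ED50 derived from the dose–response.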

Structure (SMILES)	IC50 [1] [nM]	IC50 [2] [nM]	IC50 [3] [nM]	inhibition in vivo at 1 mg/kg [4] [%]	Activity [5] [%]	ED50 [6] [mg/kg]	inhibition [4]
COCc1ccc(CNC(=O)c2c(-c3ccccc3)c(-c3ccc(F)cc3)c(CC[C@@H](O)C[C@@H](O)CC(=O)O)n2C(C)C)cc1	0.7	211	1.5				
COc1cccc(NC(=O)c2c(-c3ccc(F)cc3)c(-c3ccc(F)cc3)c(CC[C@@H](O)C[C@@H](O)CC(=O)O)n2C(C)C)c1	6.6	50	0.3	54			
CC(C)n1c(CC[C@@H](O)C[C@@H](O)CC(=O)O)c(-c2ccc(F)cc2)c(-c2ccccc2)c1C(=O)Nc1ccc(C(N)=O)cc1	0.3	684	0.1	45			
CC(C)NC(=O)c1c(-c2ccccc2)c(-c2ccc(F)cc2)c(CC[C@@H](O)C[C@@H](O)CC(=O)O)n1C(C)C	15	1930	1.6	73			
CC(C)n1c(CC[C@@H](O)C[C@@H](O)CC(=O)O)c(-c2ccc(F)cc2)c(-c2ccccc2)c1C(=O)Nc1ccccc1	1.8	229	1	57			
CC(C)c1nc(N(C)S(C)(=O)=O)nc(-c2ccc(F)cc2)c1/C=C/[C@@H](O)C[C@@H](O)CC(=O)O [ROSUVASTATIN]	3.1	250	0.27	82	-25		
CC(C)n1c(CC[C@@H](O)C[C@@H](O)CC(=O)O)c(-c2ccc(F)cc2)c(-c2ccc(F)cc2)c1C(=O)Nc1cccc(O)c1	0.7	524	1.2	22			
CC(C)n1c(CC[C@@H](O)C[C@@H](O)CC(=O)O)c(-c2ccc(F)cc2)c(-c2ccccc2)c1C(=O)NCc1ccccc1	0.8	44	0.3	46			
COc1cccc(CNC(=O)c2c(-c3ccccc3)c(-c3ccc(F)cc3)c(CC[C@@H](O)C[C@@H](O)CC(=O)O)n2C(C)C)c1	1.8	130	0.1				
CC(C)n1c(CC[C@@H](O)C[C@@H](O)CC(=O)O)c(-c2ccc(F)cc2)c(-c2ccccc2)c1C(=O)N(C)C	20	1580	0.9	85			
CCC(C)(C)C(=O)O[C@H]1C[C@@H](C)C=C2C=C[C@H](C)[C@H](CC[C@@H]3C[C@@H](O)CC(=O)O3)[C@H]21 [SIMVASTATIN]		150	1.3				
CC(C)n1c(CC[C@@H](O)C[C@@H](O)CC(=O)O)c(-c2ccc(F)cc2)c(-c2ccccc2)c1C(=O)Nc1ccc(S(N)(=O)=O)cc1	2.9	1790	0.3	32			
CC(C)n1c(CC[C@@H](O)C[C@@H](O)CC(=O)O)c(-c2ccc(F)cc2)c(-c2ccccc2)c1C(=O)NCc1ccccn1	0.8	472	0.1	39			
CC(C)n1c(CC[C@@H](O)C[C@@H](O)CC(=O)O)c(-c2ccc(F)cc2)c(-c2ccccc2)c1C(=O)NCc1ccc(C#N)cc1	0.2	650	0.7	47			
CCNC(=O)c1c(-c2ccccc2)c(-c2ccc(F)cc2)c(CC[C@@H](O)C[C@@H](O)CC(=O)[O-])n1C(C)C.[Na+]	12	2270	0.7	76	-24	3	
Cc1csc(CNC(=O)c2c(-c3ccccc3)c(-c3ccc(F)cc3)c(CC[C@@H](O)C[C@@H](O)CC(=O)O)n2C(C)C)n1	1.5	1010	1.5	33			

Structure (SMILES)	IC50 [1] [nM]	IC50 [2] [nM]	IC50 [3] [nM]	inhibition in vivo at 1 mg/kg [4] [%]	Activity [5] [%]	ED50 [6] [mg/kg]	inhibition [4]
Cc1cnc(CNC(=O)c2c(-c3ccccc3)c(-c3ccc(F)cc3)c(CC[C@@H](O)C[C@@H](O)CC(=O)O)n2C(C)C)[nH]1	3.4	10400	0.5	11			
CC(C)n1c(CC[C@@H](O)C[C@@H](O)CC(=O)O)c(-c2ccc(F)cc2)c(-c2ccccc2)c1C(=O)Nc1ccc(C(=O)N(C)C)cc1	1.4	1110	0.7	10			
CC(C)n1c(CC[C@@H](O)C[C@@H](O)CC(=O)O)c(-c2ccc(F)cc2)c(-c2ccccc2)c1C(=O)NCc1ccc(C(=O)O)cc1	2.2	7920	0.1	7			
CNC(=O)c1c(-c2ccccc2)c(-c2ccc(F)cc2)c(CC[C@@H](O)C[C@@H](O)CC(=O)[O-])n1C(C)C.[Na+]	8.8	5300	1.2	83	-12		
CC(C)n1c(CC[C@@H](O)C[C@@H](O)CC(=O)O)c(-c2ccc(F)cc2)c(-c2ccc(F)cc2)c1C(=O)Nc1ccccc1		145	0.4	75			
CC(C)n1c(CC[C@@H](O)C[C@@H](O)CC(=O)O)c(-c2ccc(F)cc2)c(-c2ccccc2)c1C(=O)Nc1ccc(O)cc1	0.4	626	0.5	48			
Cc1cc(CNC(=O)c2c(-c3ccccc3)c(-c3ccc(F)cc3)c(CC[C@@H](O)C[C@@H](O)CC(=O)O)n2C(C)C)nn1C	0.6	3230	0.9	19			
CC(C)n1c(CC[C@@H](O)C[C@@H](O)CC(=O)O)c(-c2ccc(F)cc2)c(-c2ccccc2)c1C(=O)Nc1ccc(C(=O)O)cc1	0.3	12600	0.1				inactive
CC(C)n1c(CC[C@@H](O)C[C@@H](O)CC(=O)O)c(-c2ccc(F)cc2)c(-c2ccc(F)cc2)c1C(=O)Nc1cccc(C(=O)N(C)C)c1	0.3	549	0.2	20			
CC(C)n1c(CC[C@@H](O)C[C@@H](O)CC(=O)O)c(-c2ccc(F)cc2)c(-c2ccccc2)c1C(=O)NCc1ccc(C(=O)N(C)C)cc1	1.2	6520	4.9	38			
CC(C)n1c(CC[C@@H](O)C[C@@H](O)CC(=O)[O-])c(-c2ccc(F)cc2)c(-c2ccccc2)c1C(=O)NC1CC1.[Na+]	3.8	2780	2	70	-24		
CC(C)n1c(CC[C@@H](O)C[C@@H](O)CC(=O)O)c(-c2ccc(F)cc2)c(-c2ccccc2)c1C(=O)NCc1cccc(C(N)=O)c1	1.2	3100	0.1	22			
CC(C)n1c(CC[C@@H](O)C[C@@H](O)CC(=O)[O-])c(-c2ccc(F)cc2)c(-c2ccccc2)c1C(N)=O.[Na+]	3	2450	0.6	85	-11		
Cc1cc(CNC(=O)c2c(-c3ccccc3)c(-c3ccc(F)cc3)c(CC[C@@H](O)C[C@@H](O)CC(=O)O)n2C(C)C)n[nH]1	2.6	10400	0.5				
COc1ccc(CNC(=O)c2c(-c3ccccc3)c(-c3ccc(F)cc3)c(CC[C@@H](O)C[C@@H](O)CC(=O)O)n2C(C)C)cc1	0.8	310	0.4	52			
